The source of these data is ChEMBL document CHEMBL1125797, “Synthesis, characterization and myocardial uptake of cationic bis(arene)technetium(I) complexes” (J Med Chem, 1991).

Data set [1] deals with Rattus norvegicus. The experiment in a line: Biodistribution of compound in rat kidney after 5 min of administration. The class given is ADME, organism-based. To be noted: in vivo. In short, it runs like this:
(§1)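 Female Sprague-Dawley rats (150–200 g) received the 99mTc complex in normal saline (~12.5 μCi/mL) via a lateral tail vein at ~25 μCi/kg. They were killed by cervical dislocation 5 min after injection. Tissues were washed with saline, blotted, weighed and γ-counted, and the read-out was percent injected dose per g tissue.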

Data set [2] relates to Rattus norvegicus. The experiment in a line: (§2) Biodistribution of compound in rat muscle after 5 min of administration. Format: ADME, organism-based, Muscle tissue. The settings on record: in vivo. An outline of the steps:
(§3)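 Female Sprague-Dawley rats (150–200 g) received the complex in normal saline (~12.5 μCi/mL) through a lateral tail vein at ~25 μCi/kg. Rats were killed by cervical dislocation 5 min after injection. Tissues were washed with saline, blotted, weighed and γ-counted to give percent injected dose/g tissue.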

In data set [3] the test system is Rattus norvegicus. Description: Biodistribution of compound in rat heart after 5 min of administration. Format: ADME, organism-based. The settings on record: in vivo. An outline of the steps: as §1
Data set [4] concerns Rattus norvegicus. Description: Biodistribution of compound in rat liver after 5 min of administration. The class given is ADME, organism-based. To be noted: in vivo. An outline of the steps: as §1
The test system of data set [5] is Rattus norvegicus. Description: Biodistribution of compound in rat lung after 5 min of administration. Format: ADME, organism-based. The settings on record: in vivo. An outline of the steps:
(§4)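 Rats received the 99mTc complex in normal saline (~12.5 μCi/mL) by lateral tail vein injection at ~25 μCi/kg and were killed by cervical dislocation at the stated time. Tissues were washed with saline, blotted, weighed and γ-counted to give percent injected dose/g. Time-course values are averages of male and female rats.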

Data set [6] relates to Rattus norvegicus. Description: Biodistribution of compound in rat blood after 5 min of administration. Format: ADME, organism-based. To be noted: in vivo. In short, it runs like this:
as §1

The species entered for data set [7] is Rattus norvegicus. Description: (§5) The compound was tested for the plasma binding in rat. The class given is ADME, organism-based.
Data set [8] in a line: The compound was tested for the plasma binding in human. Format: ADME, cell-free. In short, it runs like this: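 Fresh heparinized human plasma (1.0 mL, obtained daily) was spiked with 0.02 mL test solution and incubated about 15 min. Duplicate samples went through saline-equilibrated Sephadex G-25 desalting columns by centrifugation. Eluate and gel were γ-counted for 1 min or to 1% σ error. % bound = net cpm eluate / net cpm (eluate + gel) × 100.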

Data set [9] is filed under the species Rattus norvegicus. Described as §5. Format: functional. In short, it runs like this:
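Plasma protein binding was measured in rat plasma samples collected during the rat biodistribution studies, after tail vein injection of the 99mTc complex in saline (~25 μCi/kg).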

For a further data set, the species on record is Homo sapiens. The experiment in a line: The compound was tested for the plasma binding in human. The class given is functional. In short, it runs like this: (§6)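 Test substance (0.02 mL) was added to 1.0 mL of heparinized fresh human plasma and incubated about 15 min. Duplicate samples were passed through Sephadex G-25 desalting columns by centrifugation. Eluate and gel were γ-counted for 1 min or to 1% σ error. % bound = net cpm eluate / net cpm (eluate + gel) × 100.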

Data set [10] is described as follows: as §2. The class given is ADME, organism-based, Muscle tissue. To be noted: in vivo. An outline of the steps: as §4
For data set [11], the system named is Rattus norvegicus. The experiment in a line: Biodistribution of compound in rat heart after 5 min of administration. The settings on record: in vivo. Format: ADME, organism-based. An outline of the steps: as §3
Data set [12] concerns Rattus norvegicus. The experiment in a line: Biodistribution of compound in rat liver after 5 min of administration. The class given is ADME, organism-based. The settings on record: in vivo. In short, it runs like this:
as §3

The subject of data set [13] is Rattus norvegicus. The experiment in a line: Biodistribution of compound in rat muscle after 5 min of administration. The class given is ADME, organism-based, Muscle tissue. The settings on record: in vivo. An outline of the steps: as §3
Data set [14] can be described thus: Plasma protein binding (human). Format: ADME, cell-free. An outline of the steps: as §6
Data set [15] deals with Rattus norvegicus. The experiment in a line: Biodistribution of compound in rat lung after 5 min of administration. The settings on record: in vivo. Format: ADME, organism-based. An outline of the steps: as §3
Data set [16] concerns Rattus norvegicus. Description: Biodistribution of compound in rat blood after 5 min of administration. Format: ADME, organism-based. To be noted: in vivo. An outline of the steps:
as §3

Data set [17] has as its system Rattus norvegicus. Description: Biodistribution of compound in rat kidney after 5 min of administration. The class given is ADME, organism-based. To be noted: in vivo. An outline of the steps:
as §3

As to “BIS(TOLUENE)TECHNETIUM [listing 1 of 2 here]”, the Dose/g in the data set on Rattus norvegicus [1] was found to be 3.4%; with Rattus norvegicus [2] it was 0.069%; with Rattus norvegicus [3], 0.22%; in the data set on Rattus norvegicus [4] it was 2.6%; in the data set with Rattus norvegicus [5], 0.51%; in the data set with Rattus norvegicus [6] it was 0.2%.

Turning to Bis(1,2,4-trimethylbenzene)technetium, the Dose/g with Rattus norvegicus [1] was 7%; in the data set with Rattus norvegicus [2] it was 0.32%; with Rattus norvegicus [3], 1.4%; with Rattus norvegicus [4], 0.8%; with Rattus norvegicus [5] it was 0.78%; in the data set with Rattus norvegicus [6], 0.38%. In addition, the results for the Plasma binding (in the data set filed under Rattus norvegicus [7]; in data set [8]) were 12% and 20%, respectively.

Take “Bis(1,2,3,5-tetramethylbenzene)technetium”: the PPB in the data set filed under Rattus norvegicus [9] turned out to be 21%; in the data set listed under Homo sapiens it was 36%.

Turning to Bis(1,2,3-trimethylbenzene)technetium, the Dose/g came to 9% in the data set with Rattus norvegicus [1]; 0.27% in the data set with Rattus norvegicus [2]; 1% in the data set with Rattus norvegicus [3]; 1% in the data set on Rattus norvegicus [4]; 0.66% with Rattus norvegicus [5]; 0.13% with Rattus norvegicus [6]. Moreover, the Plasma binding in the data set filed under Rattus norvegicus [7] worked out at 6.6%; in [8], 24%.

On to “Bis(toluene)technetium [listing 1 of 2 here]”, for which the Dose/g turned out to be 3.4% in the data set with Rattus norvegicus [1]; 0.22% in the data set on Rattus norvegicus [3]; 2.6% with Rattus norvegicus [4]; 0.51% with Rattus norvegicus [5]; 0.2% in the data set with Rattus norvegicus [6]; 0.069% in data set [10].

On to Bis(m-xylene)technetium, for which the Dose/g in the data set on Rattus norvegicus [1] is recorded as 8%; with Rattus norvegicus [3] it was 0.47%; with Rattus norvegicus [4] it was 2%; in the data set on Rattus norvegicus [5], 0.59%; with Rattus norvegicus [6] it was 0.1%; in data set [10], 0.17%.

In the case of “Bis(1,2,3,4-tetrahydronaphthalene)technetium”, the Dose/g is reported as 2.6% in the data set on Rattus norvegicus [11]; 0.65% in the data set with Rattus norvegicus [12]; 0.51% with Rattus norvegicus [13]; 1% with Rattus norvegicus [15]; 0.24% in the data set on Rattus norvegicus [16]; 9.1% in the data set on Rattus norvegicus [17]. For the same substance, the Plasma binding in the data set listed under Rattus norvegicus [7] worked out at 5.8%; in data set [14], 51%.

Consider “BIS(TOLUENE)TECHNETIUM [listing 2 of 2 here]”, for which the PPB in the data set filed under Rattus norvegicus [9] was 8.9%; in the data set filed under Homo sapiens, 11%.

As to “Bis(1,2,3,4-tetramethylbenzene)technetium”, the Dose/g is 2.4% in the data set with Rattus norvegicus [11]; 0.73% in the data set with Rattus norvegicus [12]; 0.66% in the data set with Rattus norvegicus [13]; 1.1% with Rattus norvegicus [15]; 0.094% in the data set with Rattus norvegicus [16]; 8.2% with Rattus norvegicus [17]. For the same substance, the Plasma binding in the data set filed under Rattus norvegicus [7] was 22%; in [14] it was 46%.

Consider BIS(TETRAHYDROACENAPHTHENE) TECHNETIUM, for which the Dose/g was 4% in the data set on Rattus norvegicus [11]; 0.45% in the data set with Rattus norvegicus [12]; 0.82% in the data set with Rattus norvegicus [13]; 1.4% in the data set with Rattus norvegicus [15]; 0.23% in the data set on Rattus norvegicus [16]; 6% in the data set on Rattus norvegicus [17]. Besides, the Plasma binding came out at 27% in the data set filed under Rattus norvegicus [7] and 90% in [14].

For “Bis(toluene)technetium [listing 2 of 2 here]”, the PPB is 8.9% in the data set filed under Rattus norvegicus [9] and 11% in the data set listed under Homo sapiens.

As for BIS(INDAN)TECHNETIUM, the Dose/g in the data set on Rattus norvegicus [11] is given as 1.1%; in the data set on Rattus norvegicus [12], 1.7%; in the data set with Rattus norvegicus [13], 0.23%; in the data set with Rattus norvegicus [15], 0.98%; in the data set on Rattus norvegicus [16], 0.077%; in the data set with Rattus norvegicus [17], 11%. In addition, the Plasma binding is given as 6.8% in the data set filed under Rattus norvegicus [7] and 17% in [14].
